# According to ChEMBL document CHEMBL4513216, “Probing the Open Global Health Chemical Diversity Library for Multistage-Active Starting Points for Next-Generation Antimalarials” (ACS Infect Dis, 2020):
# Test: Toxicity liver stage against HepG2, at 10uM
# Format: cell-based
# Design: test concentration 10 uM, cell line HepG2-A16-CD81EGFP
# Conditions: human, HepG2-A16-CD81EGFP cells; read-out: INHIBITION
# Outline: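 Uninfected HepG2-A16-CD81EGFP cells, 3 × 10^3 per well, 1536-well, plated on prespotted compound at 10 μM final, parasite-free screening media added to match infected plates; puromycin 10 μM positive, DMSO 0.5% negative; run in parallel with 48 h PbLuc assay at 37 °C, 5% CO2; viability by CellTiter-Glo luminescence, normalized to controls.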
row,Structure (SMILES),cytotoxicity at 10 µM
1,COCCOc1ccnc(-c2noc([C@@H]3CCCN3C)n2)c1,-7.18%
2,CC(C)(C)CN1CCC[C@H]1c1nc(-c2cncnc2N)no1,-3.66%
3,COC(=O)[C@@H]1Cc2c[nH]c3cccc(c23)[C@H](CC(C)C)N1,9.57%
4,CN1CCC(N[C@@H]2CO[C@H](CNC(=O)C3CCCC3)[C@H]2O)CC1,-4.63%
5,CC[C@H]1CN2CC[C@H]1C[C@@H]2CNC(=O)c1ccco1,3.46%
6,CCOC(=O)[C@H]1[C@@H](O)C(=O)N(C)C12CCN(C(=O)OC)CC2,-0.817%
7,CCOC(=O)CNC(=O)N1CCC(OC)c2ccccc2N(C)C(=O)C1 (stereo unspecified),3.36%
8,COc1ccc2c3c1CN(S(C)(=O)=O)CC3=CC(C)(C)CO2,7.77%
9,CC(C)OCC(=O)Nc1ccc(Oc2ccc3c(c2)OCO3)nc1,-13.1%
10,CCN(CC)c1nc2ccsc2c(=O)n1CCC(=O)NCc1cccs1,-5.27%
11,COc1ccc(Cl)cc1NC(=O)CN1CCc2nc(NC(C)=O)sc2C1,-4.2%
12,CCOCC1c2c(ncn2C(C)C)CCN1C(=O)CC (stereo unspecified),4.17%
13,Nc1nc2c(s1)C(c1c(F)cccc1Cl)CC(=O)N2 (stereo unspecified),4.21%
14,CCC1=NC(SCC(=O)c2ccc(Cl)cc2)c2cc(CC)sc2N1 (stereo unspecified),8.16%
15,Cc1nn(C)c2cn(CC(=O)N3CCN(c4ccccn4)CC3)nc12,3.57%
16,Cc1ccn(-c2ccnc(N3CCSCC3)n2)n1,9.87%
17,O=C(c1c(F)cccc1F)N1CCC[C@@H]1Cn1c(=O)oc2ccccc21,4.42%
18,CCn1cc(CN2CCC(c3ncc(Cl)cc3S(C)(=O)=O)CC2)c(C)n1,5.68%
19,COCC(=O)NCCc1nc2cc(-c3ccc(OC)cc3)ncn2n1,10.5%
20,COc1c(CNCCc2c[nH]c3ccccc23)c(C)nn1C,15%
21,CCc1ccc(S(=O)(=O)Nc2cnccc2C)s1,-3.63%

row,Structure (SMILES),cytotoxicity at 10 µM
1,CN1CCN(C)C(CNC(=O)N(C)Cc2ccc(Cl)c(F)c2)C1 (stereo unspecified),6.32%
2,Cc1ccc(C(=O)N2CCN(c3ncnc4nc(N)ccc34)CC2)cc1,8.88%
3,O=C(c1ccoc1)N1CCC(O)(C(F)(F)F)CC1,3.88%
4,CC(C)CCn1ccc(NC(=O)N2CCCC2C(C)(C)O)n1 (stereo unspecified),5.07%
5,COc1ccc(CNCCc2cc(F)cc3c2OCOC3)c(OC)c1,-3.41%
6,Cc1csc(N2CCN(Cc3nccn3C)CC2C)n1 (stereo unspecified),-0.274%
7,Cc1n[nH]c(C)c1CNC(=O)N1CCCC(Cc2nccn2C)C1 (stereo unspecified),-19.2%
8,CN(C)c1cc(C(=O)NCC2(c3cccc(F)c3)CCOCC2)ccn1,8.8%
9,Cc1cc(C)n(-c2ccc(C(=O)NCC(c3cccs3)N(C)C)cc2)n1 (stereo unspecified),4.58%
10,CNC(=O)c1ccc2c(c1O)OC(C)(C)C2,-6.08%
11,CCOc1ccc(C#N)cc1NC(=O)N1CCOC(C(N)=O)C1 (stereo unspecified),12.9%
12,COC1CCCN(C(=O)c2sc(CC(C)C)nc2C)C1 (stereo unspecified),10.9%
13,Cc1ccc2ncnc(N3CCOCC3c3c(C)nn(C)c3C)c2c1 (stereo unspecified),12.2%
14,CCN(Cc1nc(C(C)C)no1)Cc1cccs1,-8.57%
15,CC1Cc2ccccc2N1Cc1occc1C(=O)OCC(N)=O (stereo unspecified),-9.18%
16,CC(C)c1ccc(-c2nnn(CCNS(C)(=O)=O)n2)cc1,-3.51%
17,CC(=O)c1c(F)cccc1N1CCC(CS(N)(=O)=O)CC1,-7.79%
18,Cc1nc(C)n(CC2CN(CC(=O)Nc3nccs3)CCO2)n1 (stereo unspecified),-13.8%
19,CCN1Cc2c(C(=O)NC(C)C(C)C)ncn2-c2ccccc2S1(=O)=O (stereo unspecified),-66.3%
20,Cc1nc(NCC2CC2)nc2c1COCC21CCN(C(=O)NC(C)C)C1 (stereo unspecified),-83.2%
21,CC(C)NC(=O)C1CN(C(=O)c2ccccc2)CC12CCOCC2 (stereo unspecified),-82.6%

row,Structure (SMILES),cytotoxicity at 10 µM
1,CCCn1cnnc1CNC(=O)C1COc2cc(OC)ccc2C1 (stereo unspecified),3.21%
2,CCN(CC)Cc1cc(C(=O)N2CCCC(CC)(C(=O)O)C2)c(C)o1 (stereo unspecified),7.25%
3,CCc1nnc(CN(CC)C(=O)C(C)n2ccnc2C(C)C)o1 (stereo unspecified),6.23%
4,O=C(O)c1cc(-n2cc3c(n2)CCC3)cc(S(=O)(=O)NC2CCCC2)c1,-2.05%
5,COCCn1cncc1CN1CCCC(C)(c2ccccc2)C1 (stereo unspecified),0.363%
6,CCn1nc(C(=O)N2CCNCC2C(=O)Nc2ccc(C)nc2)cc1C (stereo unspecified),10.2%
7,Clc1ccccc1OC1CCN(CC2CCOC2)CC1 (stereo unspecified),-9.85%
8,O=C(NCCN1CCOC1=O)c1cc(-c2ccccc2)on1,12.3%
9,CN(C)c1ncnc2c1CCN(C(=O)CN1CCCCC1)C2,-0.747%
10,CCCc1cc(N2CCC(NCCc3ccc(O)cc3)CC2)nc(C)n1,-6%
11,O=S1(=O)COCCN1Cc1ccc(F)c(F)c1,3.42%
12,NC(=O)c1cc2c(nc1-c1ccoc1)CCC2,0.562%
13,Cc1n[nH]c(C)c1Sc1ccccc1NC(=O)N1CCOCC1,4.63%
14,CCC(C)Sc1ncc(-c2c(C#N)c(N)nc3c2COCC3)cn1 (stereo unspecified),15.1%
15,NCCc1n[nH]c(=O)n1-c1cccc2ccccc12,3.96%
16,Cc1ccsc1-c1nc(CN(C)Cc2noc(C(C)C)n2)c(C)o1,-5.85%
17,Cc1nccn1CCCC(=O)N1CCC2(CCC(=O)N(C(C)C)C2)CC1,-10.8%
18,COc1ccnc(N2CCC3(CCCN(CC4CC4)C3=O)C2)n1 (stereo unspecified),1.13%
19,CCn1nc(CNC(=O)C2CC(=O)N(C3CCCC3)C2)c2ccccc21 (stereo unspecified),-25.8%
20,O=S(=O)(NCC1CCOc2ccccc2C1)N1CCOCC1 (stereo unspecified),-9.75%
21,COCC1CCCN(C(=O)c2cc(Cn3ccc4ccccc43)[nH]n2)C1 (stereo unspecified),-11.5%

row,Structure (SMILES),cytotoxicity at 10 µM
1,Cc1nc(CN2CCCC(Cn3cncn3)C2)nc2ccccc12 (stereo unspecified),-16.2%
2,COC(=O)c1cc(C(=O)N2CCN(C)CC2)n(-c2ccccc2)n1,-13.2%
3,CC(NC(=O)CSCC(=O)Nc1ccccc1)c1ccccc1 (stereo unspecified),-6.17%
4,Cc1nc2ccnn2c(C)c1CCC(=O)N1CCN(C2CC2)CC1,-7.2%
5,Cc1cccc(OCCNC(=O)CN2CCCC2Cn2cccn2)c1 (stereo unspecified),-9.46%
6,Cc1cc(C)c(CNC(=O)NCc2ccc3c(c2)CCC3)c(=O)[nH]1,10.4%
7,CCNc1cc2c(nn1)CCN(C(=O)CC1CCCCC1)C2,-10.3%
8,Cc1nc(CN2CCN(C(=O)c3ccn(C)c(=O)c3)CC2)cs1,1.73%
9,CCC1CN(C(=O)NCCOc2ccc3c(c2)OCO3)CCO1 (stereo unspecified),-4.25%
10,Cc1cn2c(n1)CCC(NC(=O)c1nc(C)ncc1Cl)C2 (stereo unspecified),-3.13%
11,OCC1CCCN1c1cc(N2CCc3ccccc3C2)ncn1 (stereo unspecified),2.53%
12,O=C1C[C@H]2[C@@H](CCN2C(=O)c2ccccc2)N1CCN1CCOCC1,-3.33%
13,O=C(C1CCOCC1)N1CCc2ncc(CN3CCCC3)n2CC1,-76.1%
14,CO[C@H]1CCN(Cc2cccc(C)n2)[C@@H]2CN(Cc3cccnc3)C[C@H]12,-11.3%
15,c1cnc2c(c1)cc([C@H]1CCCO1)n2CCN1CCOCC1,-11.3%
16,CC(C)NC(=O)CC1COC2(CCN(Cc3cccs3)CC2)C1 (stereo unspecified),4.57%
17,O=C(CCc1ccccc1)N1C[C@@H]2CN(Cc3ccoc3)CCO[C@@H]2C1,-77.8%
18,CSc1ncccc1C(=O)N1C[C@@H]2CC[C@H]1CN(C(=O)N(C)C)C2,1.71%
